Assay outcomes deposited in PubChem BioAssay by several laboratories.
PHOSPHO1 block – PHOSPHO1 (human) inhibition; hit rate 1.1% among 290,000; Q8TCT1; AID 1565; inhibition, % at 13.3 µM; recombinant PHOSPHO1, absorbance phosphatase assay; in the data active means inhibition above about 60%
PKD1 kinase inh – inhibitors of human PKD1 kinase. Q15139. hit rate 0.056% among 200,000. inhibition, % (no concentration beside the values). PKD1 kinase fluorescence polarization assay; in the data active means inhibition above about 50%
NCF1 inh – p47phox (human) inhibition; AID 1274; P14598; inhibition, % at 24.7 µM; hit rate 0.53% among 220,000; p47phox/p22phox peptide binding, fluorescence polarization, 2 h;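 active means inhibition above about 30%, limit read from the data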;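 further: 0% = p47phox with labelled peptide and 100% = labelled peptide alone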
HSV replic up – HSV replication enhancement | AID 1956 | hit rate 0.005% among 220,000 | maximum fold increase | HSV replication augmentation in cells, fold increase; in the data active means maximum fold increase above about 1.5; inconclusive means no clear call, values can overlap the other calls; tested in PC3 cells
ABCB1 inh – human ABCB1 inhibition, ABCG2 as counter-screen | CCRF-Adr cells, JC-1 efflux, flow cytometry | AID 1326 | P08183 | hit rate 0.067% among 190,000 | inhibition, % at 6.6 µM; in the data active means inhibition above about 40%;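 further: 0% = vehicle and 100% = reference inhibitor; higher value means more JC-1 retained so stronger ABCB1 efflux block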
Target sequence (P08183 whole entry, looked up): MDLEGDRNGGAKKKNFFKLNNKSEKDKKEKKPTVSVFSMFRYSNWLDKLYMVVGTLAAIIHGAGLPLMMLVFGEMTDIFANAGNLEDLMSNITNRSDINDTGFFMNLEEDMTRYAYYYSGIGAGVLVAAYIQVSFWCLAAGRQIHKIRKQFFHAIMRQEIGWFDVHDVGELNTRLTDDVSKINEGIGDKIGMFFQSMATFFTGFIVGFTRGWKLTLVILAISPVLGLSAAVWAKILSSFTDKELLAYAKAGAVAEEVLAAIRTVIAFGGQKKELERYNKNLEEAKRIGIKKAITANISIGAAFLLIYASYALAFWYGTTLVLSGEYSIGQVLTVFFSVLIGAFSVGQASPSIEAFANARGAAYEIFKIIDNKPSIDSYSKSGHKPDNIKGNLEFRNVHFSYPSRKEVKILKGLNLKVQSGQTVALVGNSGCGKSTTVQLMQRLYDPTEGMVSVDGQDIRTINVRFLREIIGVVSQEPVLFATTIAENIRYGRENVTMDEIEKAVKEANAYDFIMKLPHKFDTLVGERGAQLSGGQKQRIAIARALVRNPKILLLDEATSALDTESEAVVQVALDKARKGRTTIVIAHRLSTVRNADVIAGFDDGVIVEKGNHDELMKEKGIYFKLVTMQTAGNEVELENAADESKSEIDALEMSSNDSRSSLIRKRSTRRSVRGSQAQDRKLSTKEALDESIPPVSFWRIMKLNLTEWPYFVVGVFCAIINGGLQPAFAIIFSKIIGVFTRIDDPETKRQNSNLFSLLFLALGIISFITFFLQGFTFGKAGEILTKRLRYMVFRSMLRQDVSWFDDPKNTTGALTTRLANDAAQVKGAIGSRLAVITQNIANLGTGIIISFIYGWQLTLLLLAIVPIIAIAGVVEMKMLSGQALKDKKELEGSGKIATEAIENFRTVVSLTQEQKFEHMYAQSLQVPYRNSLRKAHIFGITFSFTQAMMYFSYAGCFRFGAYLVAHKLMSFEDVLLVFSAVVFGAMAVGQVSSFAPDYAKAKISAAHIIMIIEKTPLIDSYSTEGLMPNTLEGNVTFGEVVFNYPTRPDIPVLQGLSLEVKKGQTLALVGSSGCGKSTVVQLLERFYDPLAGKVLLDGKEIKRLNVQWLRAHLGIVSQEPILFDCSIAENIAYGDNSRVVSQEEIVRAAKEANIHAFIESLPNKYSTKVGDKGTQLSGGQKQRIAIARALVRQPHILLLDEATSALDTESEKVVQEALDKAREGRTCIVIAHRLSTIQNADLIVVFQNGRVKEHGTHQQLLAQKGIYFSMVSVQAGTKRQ
ABCG2 inh – inhibitors of human ABCG2 transporter, ABCB1 counter-screen; Q9UNQ0; IgMXP3 cells, JC-1 efflux, flow cytometry; inhibition, % at 6.6 µM; hit rate 0.1% among 190,000;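 active means inhibition above 80%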;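 further: 0% = DMSO and 100% = nicardipine control wells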
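test system = two drug-resistant human cell lines, ABCG2 and ABCB1 | amount = 3 million cells/mL final, two lines in 1:1 ratio | reagent = JC-1 transporter substrate | doses = one concentration, 6.6 µM final | incubation = 10 min at 25 °C | signal = flow cytometric JC-1 green MFI at 530 nm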
An asterisk follows results filed as active; i = inactive; ? = inconclusive; · = no result shown; + = active, no number. Hits are enriched below; roughly 1.6% of the tested compounds scored in any of these assays.

SMILES	PHOSPHO1 block	PKD1 kinase inh	NCF1 inh	HSV replic up	ABCB1 inh	ABCG2 inh
C#CCn1cc(C=C2C(=O)c3ccccc3C2=O)c2ccccc21	-14	2	81*	i	0	-4
CCCCCCC(C)OC(=O)c1ccccc1C(=O)O (stereo not drawn)	-19	·	-13	i	·	·
O=C(NCc1nc2ccccc2[nH]1)C1CCCCC1	41	-1	78*	i	0	0
Clc1ccc(OCCSCc2nc3ccccc3[nH]2)cc1	69*	5	-13	i	0	1
O=C(CN(C(=O)C1CSC(=O)C1)c1ccc(F)cc1)NCc1ccc2c(c1)OCO2 (stereo not drawn)	6	·	·	·	·	·
O=C(O)c1ccc(-n2c(-c3ccccc3)n[nH]c2=S)cc1	-16	-16	-16	i	1	5
NCCCC[C@@H]1NC(=O)[C@H](CCC(=O)O)NC(=O)c2cc([N+](=O)[O-])cc(I)c2OCC[C@@H](C(N)=O)NC1=O	6	-2	-6	i	0	3
COCCNc1nc(=S)[nH]c2cc(OC)c(OC)cc12	68*	0	2	i	0	2
COc1cccc(/C=C(/C(=O)OCC(N)=O)c2ccccc2)c1	12	-3	-3	i	-1	-2
CC(C)(C)c1ccc(-c2n[nH]c(=S)n2C2CCCC2)cc1	91*	2	-16	i	-1	-3
CCN1CCN(Cc2ccc(NC(=O)c3cc(NC(=O)c4ccno4)cc(OC)c3)cc2C(F)(F)F)CC1	31	·	-15	i	·	·
CC(NC(=O)NC(=O)c1cccc([N+](=O)[O-])c1)C1CC1 (stereo not drawn)	75*	·	·	·	·	·
CC(NC(=O)C12CC3CC(CC(C3)C1)C2)c1ccc(F)cc1 (stereo not drawn)	32	·	·	·	·	·
COc1cccc(CNC(=O)CCCn2nc(C)n3c(cc4sccc43)c2=O)c1	28	·	·	·	·	·
O=C(NCC1COCCO1)c1ccc2nc(Cc3cccc(Cl)c3)oc2c1 (stereo not drawn)	33	·	·	·	·	·
CCN(CC)C(=O)COC(=O)c1cc(-c2ccco2)nc2ccccc12	-18	0	46*	i	0	-1
CCOC(=O)C1CCN(C(=O)CCc2ccc(S(=O)(=O)NCC(C)C)cc2)CC1	60*	·	·	·	·	·
COc1ccccc1N1CCN(C(=O)C2CCC(CNS(=O)(=O)c3ccc(NC(C)=O)cc3)CC2)CC1 (stereo not drawn)	33	·	·	·	·	·
CCNC(=O)CN1C(=O)NC(Cc2ccccc2)(Cc2ccccc2)C1=O	32	-4	-7	i	1	8
O=C(NC1CCCC1)c1ccc(CNc2c(N3CCOCC3)c(=O)c2=O)cc1	5	1	5	i	-3	-4
CCc1cccc(NC(=O)CSC2=NS(=O)(=O)c3ccccc32)c1	94*	2	4	i	0	1
O=C(CSc1ncnc2c(-c3ccc(Cl)cc3)nsc12)c1ccccc1	73*	-2	-22	i	0	8
C=CCN(c1ccccc1C(=O)NCC(=O)O)S(=O)(=O)c1ccccc1C	42	·	-4	i	·	·
CN1C(C(=O)c2ccccc2)=C(N)c2ccccc2S1(=O)=O	64*	-4	-8	i	-1	0
CCc1cc(C(=O)NNC(=S)NC(C)c2ccccc2)cs1 (stereo not drawn)	65*	-9	-26	i	0	0
SMILES	PHOSPHO1 block	PKD1 kinase inh	NCF1 inh	HSV replic up	ABCB1 inh	ABCG2 inh
COc1ccc(CC(=O)NCc2nnc(SCC(=O)Nc3nccs3)n2-c2ccccc2)cc1	6	9	-10	i	0	2
CC(NC(=O)Cn1cccc1C(=O)c1ccccc1)c1ccc2c(c1)OCCO2 (stereo not drawn)	-18	-2	71*	i	0	-2
O=C(O)/C(=C/c1ccco1)NC(=O)c1ccccc1	-13	-4	-3	i	0	4
Cc1ccc(S(=O)(=O)NCC2(c3ccccc3)CCOCC2)cc1	-20	-3	-4	i	0	1
COc1ccccc1CN1CCC(n2nccc2NC(=O)CCOc2ccccc2)CC1	75*	·	·	·	·	·
COc1ccc(CN(CC(O)COc2cccc3[nH]cc(C)c23)C(C)(C)C)cc1 (stereo not drawn)	33	·	·	·	·	·
Cc1onc(-c2c(F)cccc2Cl)c1C(=O)NC1CCSC1=O (stereo not drawn)	24	-2	3	i	0	1
CCCOc1ccccc1NC(=O)Nc1ccccc1Cl	-6	-5	-2	i	0	7
Cc1ccc(NC(=O)CN(C)C(=O)COc2ccc(C(=O)c3ccc(F)cc3)cc2)cc1	11	14	-12	i	3	26
CC(C)(C)NC(=O)c1nc2nc(-c3ccccc3)cc(C(F)(F)F)n2n1	4	3	-8	i	0	2
CC(=O)Oc1ccc(/C=N/NC(=O)C2CCCN2S(=O)(=O)c2ccc(Cl)cc2)cc1 (stereo not drawn)	73*	5	-6	i	1	2
Cc1ccc(C)c(C(=O)c2c(C)nc3sccn23)c1	-11	0	1	i	1	2
CN(CC(=O)Nc1ccccc1Br)C(=O)CNC(=O)c1ccc(Oc2ccccc2)cc1	28	·	·	·	·	·
COc1ccc(-c2noc(CSc3nc(-c4ccccc4)cc(=O)[nH]3)n2)cc1	102*	-2	-7	i	0	-1
O=C(N/C(=C\c1ccc(Br)cc1)C(=O)N1CCOCC1)c1ccccc1Cl	19	·	·	·	·	·
Cc1nnc(NC(=O)CCSc2ccc(Cl)cc2)s1	60*	4	-7	i	1	24
O=C(NCCO)Nc1ccc(Cl)cc1	69*	-2	-12	i	0	7
Cc1ccc(/C=C2/SC(=O)NC2=S)o1	68*	-4	25	i	-1	-3
c1ccc2c(c1)OCC(c1nnc3sc(-c4ccc5c(c4)OCO5)nn13)O2 (stereo not drawn)	84*	-5	-26	i	0	0
NC(=S)Nc1nc2ccccc2[nH]c1=O	66*	2	-18	·	1	18
C/C(=C\C(=O)c1ccc(Cl)cc1)NCc1ccc2c(c1)OCO2	85*	-15	-26	i	0	1
COc1cc(C(=O)CCN2CCC(c3ccccc3)C2)cc(OC)c1OC (stereo not drawn)	-16	-2	-3	i	1	-2
CC1COc2c(N3CCN(C)CC3)c(F)cc3c(=O)c(C(=O)O)cn1c23 (stereo not drawn)	·	·	-12	i	·	·
Cn1cc(Cl)c(C(=O)N2CCN(c3ncccn3)CC2)n1	-8	-2	-5	i	1	34
Cn1cc(/C=N/n2cnc3sc4c(c3c2=O)CCCC4)c2ccccc21	62*	-1	-3	i	1	4
CN(NS(=O)(=O)c1ccc(Cl)cc1)c1nc(C(F)(F)F)nc2ccccc12	20	3	-5	·	0	1
CN(C)/C=N/c1c(C#N)cnn1-c1ccc(C(F)(F)F)cn1	-16	0	155*	i	0	3
Oc1ccc2ccccc2c1CN1CCOCC1	74*	·	-16	i	·	·
N/C(Cn1cncn1)=N\NC(=O)C(=O)Nc1ccc(Cl)cc1Cl	60*	4	7	i	1	3
